Results from ChEMBL document CHEMBL5346886 (Eur J Med Chem, 2023).
The source made the active and inactive calls. The calls are words filed in the database; no cut-off is given here.

Key:
Murine hepatitis virus [1] = assay: Antiviral activity against murine hepatitis virus-A59 infected in BALB/c mouse assessed as reduction in IL-6 production in liver at 10 to 100 mg/kg, po administered once daily one hour post infection and measured after 3 days by ELISA analysis; assay type: functional, organism-based; details: dose 10-100 mg/kg, time 3.0 day
Outline: (§1)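 MHV-A59 was inoculated intranasally into male BALB/c mice (30 μL, TCID50 = 10−7.125/100 μL), with oral dosing once daily from 1 hpi for four days. At 3 dpi, 0.1 g lung or liver from 4 mice per group was homogenized in 0.9 mL water at 4 °C and centrifuged. Supernatant IFN-β was read by ELISA; TNF-α, IFN-γ, IL-1β, IL-6 and CXCL10 by multi-analyte kit, with OD 450 nm against standards.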

Canine coronavirus = assay: Antiviral activity against Canine coronavirus infected in CRFK cells assessed as reduction in viral copy pre-infected with cells for 1 hrs followed by compound addition and measured after 48 hrs by RT-qPCR analysis; assay type: functional, organism-based; details: Alphacoronavirus 1, CRFK
Outline: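 CRFK cells (CCoV, FIPV) or ST cells (TGEV) were grown in DMEM with 10% FBS at 37 °C, 5% CO2. At 80% confluence they were washed in serum-free medium and infected at MOI 0.01 for 1 h at 37 °C. Compounds were then added at 0.1–100 μmol/L, with DMSO as blank. After 48 h, cells and supernatants were analysed by qRT-PCR. Inhibition came from viral copy number, and EC50 from curve fitting.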

[2] = Drug metabolism in Sprague-Dawley rat assessed as hydrolysis-mediated GS-441524 metabolite formation at 25 mg/kg, po administered as single dose and measured after 24 hrs by LC-MS/MS analysis; assay type: ADME, organism-based; details: in vivo
Outline: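 Male SD rats (n = 3), fasted 12 h, dosed intragastrically; jugular vein blood into EDTA-K2 tubes at 0.25, 0.5, 1, 2, 3, 4, 6, 8 and 24 h; plasma protein-precipitated with acetonitrile, filtered, analytes measured by LC/MS/MS; noncompartmental PK analysis; mean ± SD.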

[3] = Drug distribution in BALB/c mouse kidney assessed as hydrolyzed ibuprofen metabolite at 200 mg/kg, po administered as single dose and measured after 1 hrs by LC-MS/MS analysis; assay type: ADME, organism-based; details: in vivo
Murine hepatitis virus [4] = assay: Antiviral activity against murine hepatitis virus-A59 infected in BALB/c mouse assessed as inhibition of viral titer in lungs at 200 mg/kg, po administered once daily one hour post infection and measured after 3 days by qRT-PCR analysis; assay type: functional, organism-based; details: time 3.0 day
Outline: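 SPF male BALB/c mice aged 3–4 weeks were put under isoflurane and inoculated intranasally with 30 μL MHV-A59 (TCID50 = 10−7.125/100 μL) in PBS. Oral dosing once daily in 15% Cremophor EL/82.5% PBS/2.5% DMSO started at 1 hpi and ran for four days; groups had 12 mice. At 3 dpi, 4 mice per group were killed and lung and liver M-gene copies measured by qRT-PCR.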

Murine hepatitis virus [5] = assay: Antiviral activity against murine hepatitis virus-A59 infected in BALB/c mouse assessed as reduction in IL-6 production in lungs at 200 mg/kg, po administered once daily one hour post infection and measured after 3 days by ELISA analysis; assay type: functional, organism-based; details: time 3.0 day; outline: as §1
Murine hepatitis virus [6] = assay: Antiviral activity against murine hepatitis virus-A59 infected in BALB/c mouse assessed as reduction in CXCL10 production in lungs at 200 mg/kg, po administered once daily one hour post infection and measured after 3 days by ELISA analysis; assay type: functional, organism-based; details: time 3.0 day; outline: as §1

With `CC(C)Cc1ccc(C(C)C(=O)OC[C@H]2O[C@@](C#N)(c3ccc4c(N)ncnn34)[C@H](O)[C@@H]2O)cc1` (some centres not stated) the Activity (Murine hepatitis virus [1]) was “Active”, the EC50 (Canine coronavirus) was 1410 nM and the Drug metabolism [2] was “Metabolite_Detected”. The Drug uptake [3] was “Active”, the Activity (Murine hepatitis virus [4]) was “Active” and the Activity (Murine hepatitis virus [5]) was “Active”. For the same compound, the Activity (Murine hepatitis virus [6]) was “Active”.
